Measurements published in ChEMBL document CHEMBL3244367, “Synthesis and determination of antiviral activity of the 2'(3')-O-methyl derivatives of ribavirin (1-beta-D-ribofuranosyl-1,2,4-triazole-3-carboxamide)” (1977).
Values after ≈ are worked out from the molar mass of the structure shown. Active and inactive are the calls of the source. The calls are words filed in the database; no cut-off is given here.

Key:
Human alphaherpesvirus 1 = assay: Antiviral activity against Herpes simplex virus 1 infected in primary rabbit kidney cells assessed as inhibition of virus-induced cytopathogenicity treated immediately after virus adsorption measured 3 days after virus infection; assay type: functional; conditions: Human alphaherpesvirus 1, 72 h
Summary of the method: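 Compound added right after virus adsorption; 100 CCID50 virus per culture. Cytopathogenicity was scored once complete in untreated infected controls. The value is the concentration giving 50% inhibition of viral cytopathogenicity.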

[1] = tested on: Vesicular stomatitis virus; assay: Antiviral activity against Vesicular stomatitis virus infected in primary rabbit kidney cells assessed as inhibition of virus-induced cytopathogenicity treated immediately after virus adsorption measured 2 days after virus infection; assay type: functional; conditions: 48 h
Poliovirus 1 = assay: Antiviral activity against Poliovirus type 1 infected in human HeLa cells assessed as inhibition of virus-induced cytopathogenicity treated immediately after virus adsorption measured 2 days after virus infection; assay type: functional; conditions: Enterovirus C, 48 h
Coxsackievirus B4 = assay: Antiviral activity against Coxsackievirus B4 infected in human HeLa cells assessed as inhibition of virus-induced cytopathogenicity treated immediately after virus adsorption measured 2 days after virus infection; assay type: functional; conditions: Enterovirus B, 48 h
kidney = assay: Inhibition of DNA synthesis in primary rabbit kidney cells assessed as inhibition of [3H]thymidine incorporation into DNA at 100 ug/mL; assay type: functional, cell-based; conditions: Oryctolagus cuniculus
Summary of the method: (§1)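 Host-cell DNA synthesis in primary rabbit kidney cells, measured as [methyl-3H]thymidine incorporation into DNA. ID50 is the dose inhibiting thymidine incorporation by 50%. The highest concentration tested was 100 μg/mL.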

[2] = Inhibition of DNA synthesis in primary rabbit kidney cells assessed as inhibition of [3H]thymidine incorporation into DNA; assay type: functional; conditions: Oryctolagus cuniculus, read-out: ID50 (the source's name); summary of the method: as §1

| SMILES | MIC50 (Human alphaherpesvirus 1) [µg/mL] | MIC50 [1] [µg/mL] | MIC50 (Poliovirus 1) [µg/mL] | MIC50 (Coxsackievirus B4) [µg/mL] | inhibition (kidney) | IC50 [2] [µg/mL] |
| --- | --- | --- | --- | --- | --- | --- |
| CO[C@H]1[C@@H](O)[C@H](n2cnc(C(N)=O)n2)O[C@@H]1CO | > 200 | > 200 | > 200 | > 200 | inactive |  |
| NC(=O)c1ncn([C@@H]2O[C@H](CO)[C@@H](O)[C@H]2O)n1 [RIBAVIRIN] | 20 (≈ 81.9 µM) | 70 (≈ 287 µM) | 40 (≈ 164 µM) | 40 (≈ 164 µM) |  | 20 (≈ 81.9 µM) |
| CO[C@@H]1[C@H](O)[C@@H](CO)O[C@H]1n1cnc(C(N)=O)n1 | > 200 | > 200 | > 200 | > 200 | inactive |  |
